Bioassay records deposited in PubChem by The Scripps Research Institute Molecular Screening Center.
A selection: hits, their analogues and other compounds. The true share with any hit is near 2.5%.
PRMT1 FP inh: PRMT1 methyltransferase inhibitors, primary screen, biochemical, fluorescence polarization; recombinant PRMT1, activity-based probe fluorescence polarization; hit rate 1.3% among 370,000; inhibition, % at 2.79 µM;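 active = inhibition above about 21% made by adding two undisclosed values, limit read from the data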
PAD4 inh: human PAD4 inhibitors, primary screen, biochemical, fluorescence polarization, 1536-well format; Protein-arginine deiminase type-4 (Homo sapiens), Q9UM07; recombinant PAD4, RCA probe fluorescence polarization; inhibition, % at 6.36 µM; hit rate 0.41% among 330,000;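 active = percent inhibition above a cutoff equal to the mean of all tested compounds plus 3 SD, cut at about 15% in these data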;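 note: 0% = PAD4 with RCA probe and DMSO and 100% = probe without PAD4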
GSTO1 counter: inhibitors of recombinant GSTO1, primary screen, counter-screen for RBBP9 inhibitor project, biochemical, fluorescence polarization; Glutathione S-transferase omega-1 (Homo sapiens), P78417; activity-based probe fluorescence polarization; inhibition, % at 5.96 µM; hit rate 1.1% among 300,000;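 active = inhibition above the campaign mean inhibition plus 3 SD, cut at about 35% in these data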;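 note: 0% = GSTO1-1 with DMSO and 100% = wells lacking GSTO1-1 enzyme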
Target sequence (P78417 whole entry, looked up): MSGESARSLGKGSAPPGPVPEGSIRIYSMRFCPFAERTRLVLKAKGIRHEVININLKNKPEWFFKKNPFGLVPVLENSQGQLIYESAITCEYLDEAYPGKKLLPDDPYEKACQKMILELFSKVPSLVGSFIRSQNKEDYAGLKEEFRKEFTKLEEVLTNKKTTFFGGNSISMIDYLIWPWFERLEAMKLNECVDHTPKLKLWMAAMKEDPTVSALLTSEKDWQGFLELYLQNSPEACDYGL
TDP2 inh: human TDP2 enzyme inhibitors, primary screen, biochemical, epi absorbance, recombinant enzyme; hit rate 0.34% among 370,000; T5PNP hydrolysis, p-nitrophenol absorbance 415 nm; Tyrosyl-DNA phosphodiesterase 2 (Homo sapiens), O95551; inhibition, % at 12.8 µM;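 active = inhibition above the mean of all tested compounds plus 3 SD, set per campaign, cut at about 25% in these data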;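 note: 0% = DMSO with enzyme and 100% = buffer with substrate but no TDP2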
Target sequence (O95551 whole entry, looked up): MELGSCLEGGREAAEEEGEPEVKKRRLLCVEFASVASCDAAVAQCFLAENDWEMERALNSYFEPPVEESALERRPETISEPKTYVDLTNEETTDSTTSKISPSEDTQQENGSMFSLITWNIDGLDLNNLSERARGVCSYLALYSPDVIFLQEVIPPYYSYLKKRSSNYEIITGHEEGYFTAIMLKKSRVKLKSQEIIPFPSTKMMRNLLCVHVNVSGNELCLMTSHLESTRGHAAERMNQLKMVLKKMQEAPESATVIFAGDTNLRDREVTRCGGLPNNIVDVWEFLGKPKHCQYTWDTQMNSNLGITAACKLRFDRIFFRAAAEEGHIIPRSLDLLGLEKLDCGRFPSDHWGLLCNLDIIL
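System: recombinant human TDP2 / Amount: 120 nM TDP2 per well / Also added: 5 mM T5PNP chromogenic substrate / Doses: 12.8 µM single point, 1% DMSO / Incubation: 2 h at 37 °C / Detection: p-Nitrophenol epi absorbance / Evaluation: % inhibition relative to enzyme-containing and enzyme-free wells / Repeats: singlicate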
eLon inh: inhibitors of E. coli Lon protease, primary screen, biochemical, fluorescence polarization; purified E. coli Lon protease; inhibition, % at 7.94 µM; hit rate 0.42% among 360,000; in the data active = inhibition above about 13%, passing the limit was not always enough;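 note: 0% = enzyme with probe and DMSO and 100% = no enzyme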
PAD4 confirm: human PAD4 inhibitors, confirmation, biochemical, fluorescence polarization; AID 488796, 2010; inhibition, % at 6.36 µM; shares compounds with PAD4 inh; hit rate 28% among 1,200; recombinant PAD4, RCA probe fluorescence polarization;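 active = mean inhibition across replicates above the hit cutoff set by the earlier primary screen, cut at about 15% in these data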;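 note: inhibitors block active-site labeling by the probe so polarization falls; 0% = PAD4 with probe and DMSO and 100% = probe without PAD4 enzyme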
E coli Lon conf: E. coli Lon protease inhibitor retest, confirmation, biochemical, fluorescence polarization; purified E. coli Lon; AID 602230, 2012; inhibition, % at 7.94 µM; hit rate 31% among 1,400; shares compounds with eLon inh; in the data active = inhibition above about 16%;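 note: 0% = enzyme with probe and DMSO and 100% = no enzyme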
PRMT1 confirm: PRMT1 methyltransferase inhibitors, confirmation, biochemical, fluorescence polarization, triplicate. shares compounds with PRMT1 FP inh. AID 687036, 2013. inhibition, % at 2.79 µM. recombinant His-PRMT1, activity-based probe fluorescence polarization. hit rate 42% among 3,300;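 active = mean inhibition across replicates above the hit cutoff derived for the earlier primary screen, cut at about 22% in these data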
TDP2 inh conf: human TDP2 enzyme inhibitors, retest, confirmation, biochemical, epi absorbance, recombinant enzyme; shares compounds with TDP2 inh; absorbance read-out; inhibition, % at 12.8 µM; hit rate 22% among 1,100; in the data active = inhibition above about 25%;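 note: 0% = vehicle with enzyme and 100% = no enzyme buffer only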
* hit, by the source's call; · = not tested or not shown; + = active, no number; ! = not active in a repeat.

SMILES	PRMT1 FP inh	PAD4 inh	GSTO1 counter	TDP2 inh	eLon inh	PAD4 confirm	E coli Lon conf	others
Oc1ccc(NC(=S)Nc2ccccc2)cc1	8	21*!	8	25*!	6	2	·	TDP2 inh conf=-4
COc1ccc(OC)c(C2CC(=O)N3CN(c4ccccc4)CSC3=C2C#N)c1 (stereo unspecified)	7	1	13	-2	-9	·	·
COC(=O)CCC(=O)OC1(C)C(=O)C2=CN(Cc3ccco3)C(c3ccc(OC)cc3)=CC2=C(Br)C1=O (stereo unspecified)	·	-18	6	·	·	·	·
C=CCOc1ccc(C2OC34CCCCC3C(C#N)(C#N)C2(C#N)C(=N)O4)cc1 (stereo unspecified)	·	15*	16	·	31*	2	21*
C/C(=C\C(=O)c1ccccc1)Nc1ccc(N2CCOCC2)cc1	1	20*	6	33*	-6	6	·	TDP2 inh conf=-6
Cc1cc(C)c2nc(NC(=O)c3ccc4c(=O)n5c(nc4c3)CCCCC5)sc2c1	3	36*	1	11	2	28*	·
Cc1cc(Br)cc(C=Nc2ccc(N3CCOCC3)cc2)c1O	0	19*	7	34*	3	1	·	TDP2 inh conf=-8
C=CCC(C=C)S(=O)(=O)c1ccc(C)cc1 (stereo unspecified)	-2	1	3	1	1	·	·
Clc1ccc(-c2ccc(C=Nc3ccc(N4CCOCC4)cc3)o2)cc1	4	31*	30	19	8	6	·
O=S(=O)(NC1=NCCCCC1)c1ccc2sc(NS(=O)(=O)c3ccc4ccccc4c3)nc2c1	44*	30*	-42	-12	-5	22*	·	PRMT1 confirm=27*
Cc1ccccc1C(=O)NNC1CC(=O)N(c2ccc3c(c2)OCCO3)C1=O (stereo unspecified)	0	2	5	5	-9	·	·
O=C(CSc1nc2ccccc2o1)NC1CCS(=O)(=O)C1 (stereo unspecified)	0	-3	·	5	-5	·	·
N#CCC[C@@H]1CC[C@]2(CCCN(S(=O)(=O)c3ccccc3)C2)O1	-1	·	·	-2	·	·	·
COc1ccc(S[C@]2(C(=O)N(C)C)CC(=O)N(c3ccc(C#N)cc3)[C@@H]2c2ccc(OC)cc2)cc1	4	·	·	-12	·	·	·
CCC(NC(=O)NCc1ccccc1)(C(F)(F)F)C(F)(F)F	-1	4	-2	-4	8	·	·
O=C(NCCc1ccc(F)cc1)c1ccncc1	-1	-1	0	-6	19*	·	-11
O=C(Oc1cccc(-c2cnc3ccccc3n2)c1)c1ccco1	0	24*	13	-1	0	19*	·
CCc1cccc(C)c1NC(=O)Cn1c(NCCO)nc2ccccc21	-2	-4	5	-7	1	·	·
CCCCC(=O)NC(=S)Nc1ccc(S(=O)(=O)N2CCCC2)cc1	1	1	-9	0	2	·	·
O=c1oc2ccccc2cc1-c1nc(-c2cccs2)cs1	-20	-1	-1	-15	39*	·	45*
CCCC1C2CN(C(C)C)CC=C2C(C#N)=C(N)C1(C#N)C#N (stereo unspecified)	70*	25*	-3	-4	59*	12	18*	PRMT1 confirm=22*
Cc1n[nH]c(C)c1N1C(=O)c2cccc3c(N4CCCCCC4)ccc(c23)C1=O	100*	38*	13	-3	69*	27*	-48	PRMT1 confirm=88*
NC(=O)c1ncn([C@@H]2O[C@H](C(=O)N[C@H](Cc3ccccc3)C(=O)O)[C@@H](O)[C@H]2O)n1	0	·	·	-2	·	·	·
CCc1ccc(/C=N/n2c(COc3ccccc3)n[nH]c2=S)cc1	16	32*	-1	10	-4	13	·
Cc1ccc(C(=O)CCS(=O)(=O)c2ccc(Br)cc2)cc1	5	-3	-2	7	-10	·	·
SMILES	PRMT1 FP inh	PAD4 inh	GSTO1 counter	TDP2 inh	eLon inh	PAD4 confirm	E coli Lon conf	others
CCCC(=O)N(c1ccc2oc(=O)sc2c1)S(=O)(=O)c1cccs1	85*	16*	15	2	13	18*	·	PRMT1 confirm=37*
CC(/C=N/n1c(-c2ccco2)n[nH]c1=S)=C\c1ccco1	11	-3	10	12	-34	·	·
CC(=O)N(c1ccc2oc(=O)sc2c1)S(=O)(=O)c1ccccc1	91*	18*	28	1	8	14	·	PRMT1 confirm=65*
CCCCc1ccc(-c2c(C#N)c(N)nc3c2CCCC3)s1	-4	36*	5	2	3	1	·
CCn1c2ccccc2c2cc([N+](=O)[O-])ccc21	-3	-3	-10	18	-5	·	·
COc1cc(NC(=O)c2ccccc2)c(C)cc1NC(=O)CSc1nnc(-c2ccccc2F)n1-c1ccc(C)cc1	-7	·	·	-8	·	·	·
Cc1ccc(S(=O)(=O)/N=C(/Sc2ccccc2C(=O)O)c2ccccc2)cc1	4	18*	5	1	-8	25*	·
COc1ccc2noc3c2c1C(=O)c1ccccc1-3	157*	143*	20	38*	+	144*	116*	TDP2 inh conf=30*
CC(C)Cc1ccc(C(C)C(N)=NCCc2ccccc2)cc1 (stereo unspecified)	5	·	·	-16	-7	·	·
CN(C)c1c2ccccc2nc2c(F)c(F)c(F)c(F)c12	·	2	-83	·	-9	·	·
COc1ccc(NC(=O)NNc2cc(N3CCOCC3)nc(N3CCOCC3)n2)cc1	2	-1	10	2	34*	·	15
COC(=O)c1ccc(N)cc1O	0	0	3	4	-6	·	·
CC1=NN(c2ccc(Cl)cc2)C(=O)C1	8	31*	36*	58*	7	3	·	TDP2 inh conf=6
C#CCN1CC(N(C)CCOC(=O)c2occ3ccccc23)CS1(=O)=O (stereo unspecified)	-4	·	·	6	·	·	·
Cc1cccc(NC(=S)N2N=CCC2c2ccccc2)c1 (stereo unspecified)	0	1	1	-4	-8	·	·
Cc1nn(-c2ccc(F)cc2F)c2c1-c1nc(N3CCCC3)ncc1CC2	-1	-4	1	-5	16*	·	6
